Screening results from PubChem BioAssay.
Compounds with a hit are over-represented: about 1.4% of the library has one in this group of screens.
Myeloid diff 2 = induction of myeloid progenitor differentiation, primary screen, cell-based, flow cytometry, MLPCN library; calls only at 10 µM; 1% of 360,000 active; ER-HoxA9 myeloid progenitors, lysozyme-GFP differentiation; AID 624256, 2012;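 active = normalized GFP-positive differentiation at or above the plate's own cutoff, the solvent-only control mean plus 3 SD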;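 also: cells exposed to compound for four days before flow analysis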
Casp6 inh = human caspase-6 inhibitors, primary screen, biochemical, VEID-R110 fluorescence, single point, set 2. P55212. purified caspase-6, Z-VEID-R110 cleavage fluorescence. inhibition, % at 12.5 µM. 0.53% of 350,000 active. AID 686996, 2013;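 active = mean inhibition across replicates at least about 35%, with every replicate also reaching that limit, limit read from the data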;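 also: 0% = median of neutral control wells and 100% = no fluorescence left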
Target sequence (P55212 24-179 limits assumed): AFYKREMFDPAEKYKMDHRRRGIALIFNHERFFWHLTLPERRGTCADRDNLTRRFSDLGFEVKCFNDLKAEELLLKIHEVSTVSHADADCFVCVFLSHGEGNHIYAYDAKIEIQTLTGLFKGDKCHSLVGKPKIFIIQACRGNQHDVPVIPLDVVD
Target sequence (P55212 194-293 limits assumed): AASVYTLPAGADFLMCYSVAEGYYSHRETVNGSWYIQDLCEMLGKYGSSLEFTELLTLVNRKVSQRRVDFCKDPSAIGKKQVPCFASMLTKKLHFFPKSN
T cell HTS = modulators of CD8 T cell-vesicle binding, primary screen, mouse 2C CD8+ T cells, flow cytometry; 2C CD8+ T cell-vesicle binding; stronger effect = lower value; response (vesicle binding), % at 7 µM; 0.068% of 330,000 active;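 active = response, share of CD8 T cells binding vesicles, and their 90th percentile fluorescence all below set limits, cut at about 80% in these data, passing the limit was not always enough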;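 also: values below 100% mean blocked vesicle binding to the CD8+ T cells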
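Also added: QL9-peptide-loaded Drosophila micro-vesicles bearing Ld, ICAM-1 and B7-1; Test system: purified 2C TCR transgenic mouse naive CD8+ T cells; Measured by: cytometric PE anti-B7-1 and Alexa647 anti-CD8 signals after 1% paraformaldehyde fixation; Timing: binding step 1.5 h, 37 °C, antibody labelling 20 min, ice.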
Vif imaging = HIV Vif self-association inhibitors, primary screen, imaging, HEK293T, single point; inhibition, % at 7.49 µM; 0.35% of 340,000 active; AID 602346, 2012; HEK293T cells, Vif self-association by quenched fluorescence, 24 h; in the data active = inhibition above about 50%, passing the limit was not always enough
Myeloid diff = inducers of myeloid progenitor differentiation, confirmation, cell-based, GFP/Mac1 flow cytometry, cherry pick 01; shares compounds with Myeloid diff 2; ER-HoxA9 myeloid progenitors, GFP/Mac1 double-positive flow; calls only; 2% of 2,300 active; AID 651706, 2012;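 active = share of green or green-and-red cells above 9 and 9% in run 1 or 4 and 3% in run 2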
GFP autofluor = flagged as fluorescent in myeloid differentiation counter-screen; shares compounds with Myeloid diff 2; ER-HoxA9 myeloid progenitors, no estrogen, GFP autofluorescence flow cytometry; vehicle wells 0%, positive control 100%; fluorescence response, % (no concentration beside the values); 7.4% of 2,300 active; AID 651707;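 active = over 5% cells positive for green fluorescent reporter, or over 2% positive for both it and APC stain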;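 also: range taken on the double positive population between DMSO and positive control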
* = called active by the depositor; i = inactive; ? = inconclusive; . = not tested or not shown; + = active, no number.

SMILES | Myeloid diff 2 | Casp6 inh | T cell HTS | Vif imaging | Myeloid diff | GFP autofluor
COC(=O)[C@H]1[C@H](CO)[C@H]2Cn3c(ccc(C4=CCCCC4)c3=O)[C@@H]1N2Cc1ccccn1 | . | 0 | . | . | . | .
COC(=O)NC(=C(Cl)Cl)P(=O)(c1ccccc1)c1ccccc1 | + | 2 | 299 | 6 | i | 0
COC(=O)C1=C(c2cc3ccccc3s2)C[C@@H]2CC[C@H]1N2C(=O)NCC1CC1 | i | 2 | 511 | -9 | i | 0
O=C(O)[C@H]1[C@H](CO)[C@H]2Cn3c(ccc(-c4cccnc4)c3=O)[C@@H]1N2S(=O)(=O)c1ccccc1F | . | 2 | . | . | . | .
CCc1cc2c(cc1-c1csc(C/C(N)=N/O)n1)C(C)(C)CCC2(C)C | + | -2 | . | . | i | 2
O=C(NC1(C(F)(F)F)Oc2ccccc2O1)N1CCC2(CC1)OCCO2 | i | 27 | 147 | ? | . | .
CCOC(=O)c1c(C)n(COCCO)c2ccc(O)cc12 | i | . | 415 | 1 | i | 0
COC(=O)[C@H]1[C@H](CO)[C@H]2Cn3c(ccc(C4=CCCC4)c3=O)[C@@H]1N2S(=O)(=O)c1cn(C)cn1 | . | -1 | . | . | . | .
C[C@]12CCC(=O)C=C1CCC1C2CC[C@@]2(C)C1CC[C@@]2(O)CC#N (some centres not stated) | + | . | 243 | -10 | i | 0
CN(CCOc1ccc(C=C2C(=O)NC(=O)NC2=O)cc1)c1ccccn1 | i | -6 | 296 | 4 | i | 0
O=C1NC(=O)N(CCC2=CCCCC2)C(=O)/C1=C/c1ccc(O)cc1 | i | 26 | 171 | -13 | . | .
COC(=O)[C@@H]1[C@@H](CO)[C@@H]2Cn3c(ccc(-c4ccncc4)c3=O)[C@H]1N2CCc1ccccc1 | . | -1 | . | . | . | .
O=c1[nH]c(=S)n(C2CC2)c(O)c1/C=N/Nc1cccc2ccccc12 | i | . | 427 | -9 | i | 2
Cc1[nH]n(-c2ccccc2)c(=O)c1C(c1ccc([N+](=O)[O-])cc1)c1c(C)[nH]n(-c2ccccc2)c1=O | i | . | 217 | -1 | . | .
COC(=O)C1=C(c2ccc(Cl)c(C(F)(F)F)c2)C[C@@H]2CC[C@H]1N2C(=O)N1CCCC1 | i | -2 | 903 | 0 | i | 0
CN1CCN(C(=O)CN=[N+]=[N-])CC1 | . | 2 | . | . | . | .
CCCNC(=O)N1[C@H]2CC[C@@H]1C(C(=O)OC)=C(c1ccc(Cl)c(C(F)(F)F)c1)C2 | i | 2 | 364 | 0 | i | 1
O=P(CN1CCN(c2ccccc2)CC1)(N1CCCCC1)N1CCCCC1 | + | . | 759 | . | i | 0
CCOC(=O)C1SC2(C(F)(F)F)CC1(O)c1c(C)cc(C)nc1O2 (configuration not stated) | + | . | 619 | 16 | i | 0
CCOC(=O)C1=C(C)c2ccccc2OC1(C(=O)OCC)c1ccccc1 (configuration not stated) | i | 0 | . | -2 | i | 0
CCCNC(=O)N1[C@@H]2c3ccc(-c4cccc(C(=O)N(C)C)c4)c(=O)n3C[C@H]1[C@H](CO)[C@H]2C(=O)O | . | 0 | . | . | . | .
C[C@@H]1CN([C@@H](C)CO)C(=O)c2c(c3ccccc3n2C)-c2ccccc2CO[C@@H]1CN(C)C(=O)Oc1ccccc1 | . | 0 | . | . | . | .
CCCNC(=O)[C@@H]1[C@@H](CO)[C@@H]2Cn3c(cccc3=O)[C@H]1N2CCC | . | 1 | . | . | . | .
O=C(Cc1ccccn1)N1CCCCN2[C@@H](CO)[C@H](c3ccc(-c4ccccc4F)cc3)[C@@H]2C1 | . | -5 | . | . | . | .
O=C(Cc1cccnc1)N1CCCCN2[C@H](C1)[C@H](c1ccc(C#CC3CC3)cc1)[C@@H]2CO | . | 0 | . | . | . | .
O=c1[nH]c(=S)[nH]c(O)c1N=Nc1ccc2c(c1)OCCO2 | + | -1 | 257 | -4 | i | 0
N#Cc1cccc(-c2ccc([C@H]3[C@@H](CO)N4CCCCN(C(=O)Cc5ccccc5)C[C@@H]34)cc2)c1 | . | 1 | . | . | . | .
CCOP(=S)(OCC)c1ccc(N(C)C)cc1 | + | . | 312 | 5 | i | 0
Cc1cc(/C=C2\C(=O)NC(=O)N(c3ccc(F)cc3)C2=O)c(C)n1-c1cccc(C(=O)O)c1 | i | 10 | 618 | -3 | . | .
O=C1NC(=O)N(Cc2ccccc2Cl)C(=O)/C1=C/N1CCOCC1 | i | . | 719 | 5 | i | 1
